Assay results published in ChEMBL document CHEMBL4308858 (Eur J Med Chem, 2018).
Active and inactive are the calls of the source. The rule behind the calls is not given here.

Legend:
[1] = Half life in rat plasma at 5 uM by LC-MS/MS analysis; type: ADME, cell-free
Procedure, shortened: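 Compound at 5 µM final in rat plasma, shaken at 37 °C and sampled at 0, 30, 60, 120 and 240 min. Reaction stopped with three volumes of ice-cold acetonitrile and protein spun out. Supernatant analysed by LC-MS/MS on a C18 column with formic acid/water–ACN mobile phase. Percent parent remaining taken from peak areas; n = 3.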

Anoctamin-2 = molecular target: T1, Anoctamin-2 (Homo sapiens, UniProt Q9NQ90); test: Inhibition of YFP-fused ANO2 (unknown origin) expressed in FRT cells after 20 mins by fluorescence quenching method; type: cell-based
T1 sequence (Q9NQ90 whole entry): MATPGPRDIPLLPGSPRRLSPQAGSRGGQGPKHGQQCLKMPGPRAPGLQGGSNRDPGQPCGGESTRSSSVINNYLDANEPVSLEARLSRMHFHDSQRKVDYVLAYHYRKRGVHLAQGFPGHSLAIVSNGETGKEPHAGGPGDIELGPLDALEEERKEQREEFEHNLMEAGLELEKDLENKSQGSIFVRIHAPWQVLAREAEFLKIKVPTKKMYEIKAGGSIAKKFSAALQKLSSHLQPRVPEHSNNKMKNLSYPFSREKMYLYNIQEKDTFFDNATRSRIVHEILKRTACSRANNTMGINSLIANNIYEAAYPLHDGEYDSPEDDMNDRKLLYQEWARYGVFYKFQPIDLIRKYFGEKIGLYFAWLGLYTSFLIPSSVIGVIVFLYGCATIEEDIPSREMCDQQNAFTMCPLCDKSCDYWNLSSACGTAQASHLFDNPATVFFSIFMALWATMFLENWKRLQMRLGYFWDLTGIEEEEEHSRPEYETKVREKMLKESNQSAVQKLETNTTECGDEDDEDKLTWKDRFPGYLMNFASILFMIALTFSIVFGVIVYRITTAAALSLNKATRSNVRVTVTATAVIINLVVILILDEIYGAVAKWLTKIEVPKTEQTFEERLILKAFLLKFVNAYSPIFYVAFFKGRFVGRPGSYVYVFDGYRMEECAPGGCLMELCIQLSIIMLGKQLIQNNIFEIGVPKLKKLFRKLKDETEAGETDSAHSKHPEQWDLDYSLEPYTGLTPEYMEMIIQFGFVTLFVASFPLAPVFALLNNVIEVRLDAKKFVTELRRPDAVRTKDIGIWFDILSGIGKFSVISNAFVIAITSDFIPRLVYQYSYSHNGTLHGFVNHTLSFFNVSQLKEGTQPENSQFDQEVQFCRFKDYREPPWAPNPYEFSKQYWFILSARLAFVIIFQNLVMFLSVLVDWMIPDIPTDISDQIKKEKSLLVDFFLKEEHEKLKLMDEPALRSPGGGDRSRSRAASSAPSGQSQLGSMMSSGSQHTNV

Anoctamin-1 = molecular target: T2, Anoctamin-1 (Homo sapiens, UniProt Q5XXA6); test: Inhibition of YFP-fused ANO1 (unknown origin) expressed in FRT cells after 20 mins by fluorescence quenching method; type: cell-based
T2 sequence (Q5XXA6 whole entry): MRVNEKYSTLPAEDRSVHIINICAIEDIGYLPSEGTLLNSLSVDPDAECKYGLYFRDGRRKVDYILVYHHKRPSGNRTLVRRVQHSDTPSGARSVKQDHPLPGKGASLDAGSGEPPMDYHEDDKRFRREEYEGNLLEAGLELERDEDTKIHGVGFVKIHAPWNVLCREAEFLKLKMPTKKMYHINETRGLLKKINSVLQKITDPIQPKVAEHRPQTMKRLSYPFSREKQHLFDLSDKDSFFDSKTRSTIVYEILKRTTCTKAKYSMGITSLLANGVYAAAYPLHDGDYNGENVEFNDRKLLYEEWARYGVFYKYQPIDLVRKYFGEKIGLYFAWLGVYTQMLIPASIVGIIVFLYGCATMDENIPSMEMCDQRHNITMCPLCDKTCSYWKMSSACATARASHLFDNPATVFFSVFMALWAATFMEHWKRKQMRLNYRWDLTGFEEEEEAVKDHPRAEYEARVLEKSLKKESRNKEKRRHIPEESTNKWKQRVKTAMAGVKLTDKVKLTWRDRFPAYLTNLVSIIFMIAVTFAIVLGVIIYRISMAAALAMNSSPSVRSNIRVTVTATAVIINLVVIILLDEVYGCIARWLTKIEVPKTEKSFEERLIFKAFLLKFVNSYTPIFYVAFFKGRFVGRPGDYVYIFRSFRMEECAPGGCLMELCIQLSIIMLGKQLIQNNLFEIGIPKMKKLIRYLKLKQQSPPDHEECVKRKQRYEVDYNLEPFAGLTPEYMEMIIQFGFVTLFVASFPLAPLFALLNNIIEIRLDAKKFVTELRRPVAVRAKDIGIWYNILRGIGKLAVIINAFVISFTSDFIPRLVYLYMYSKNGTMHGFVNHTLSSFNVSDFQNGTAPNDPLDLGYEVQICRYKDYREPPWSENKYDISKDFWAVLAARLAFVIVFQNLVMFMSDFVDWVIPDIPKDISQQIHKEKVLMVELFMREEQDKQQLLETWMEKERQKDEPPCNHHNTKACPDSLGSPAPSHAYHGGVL

ANO2 (Anoctamin-2) = molecular target: T3, ANO2 (Anoctamin-2) (Homo sapiens, UniProt Q9NQ90); test: Inhibition of YFP-fused ANO2 (unknown origin) expressed in FRT cells after 20 mins by fluorescence quenching method relative to untreated control; type: cell-based; set-up: concentration or dose not given beside the values; conditions: FRT cells expressing YFP-fused ANO2
T3 sequence (Q9NQ90 whole entry): T1 sequence (Q9NQ90 whole entry)
Procedure, shortened: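 FRT cells stably co-expressing YFP-H148Q/I152L/F46L and ANO1 or ANO2, seeded 2×10^4 per well and grown 48 h. After PBS washes, compound given for 20 min. At 2 s, 70 mM I⁻ solution containing 200 µM ATP added; fluorescence read every 0.4 s for 6 s. Inhibition taken from initial slope of quenching; mean ± S.E., n = 3.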

BXPC-3 [2] = test: Cytotoxicity against human BxPC3 cells assessed as reduction in cell viability at 10 uM after 48 hrs by MTS assay; type: functional, cell-based
Procedure, shortened: (§1)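 PC3, MCF7 and BxPC3 cells grown in RPMI1640 with 10% FBS, plated and held 24 h in 2% FBS medium. At about 20% confluency, compound added at 0.01–30 µM for 48 h, with medium and compound replaced every 24 h. MTS reagent applied for 1 h and formazan absorbance read at 490 nm; mean ± S.E., n = 3.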

PC-3 [3] = test: Cytotoxicity against human PC3 cells assessed as reduction in cell viability at 10 uM after 48 hrs by MTS assay; type: functional, cell-based; procedure, shortened: as §1
MCF7 [4] = test: Cytotoxicity against human MCF7 cells assessed as reduction in cell viability at 10 uM after 48 hrs by MTS assay; type: functional, cell-based; procedure, shortened: as §1
[5] = molecular target: CFTR (cystic fibrosis transmembrane conductance regulator) (Homo sapiens, UniProt P13569); test: Inhibition of wild type human CFTR expressed in FRT cells assessed as reduction in forskolin-induced chloride current at 10 uM after 20 mins by electrophysiological assay; type: cell-based; conditions: FRT cells expressing wild type human CFTR
Procedure, shortened: (§2)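 Ussing chamber, FRT monolayers expressing ANO1, ANO2 or human WT-CFTR. Basolateral side permeabilised with amphotericin B (250 µg/mL) in HCO3⁻-buffered solution, pH 7.4; apical side half-Cl⁻ (65 mM NaCl replaced by gluconate). Run at 37 °C under 95% O2/5% CO2. Compound applied apically for 20 min, then ANO1/2 activated with 100 µM ATP or CFTR with 20 µM forskolin. Apical current recorded; n = 3–6.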

PC-3 [6] = test: Cytotoxicity against human PC3 cells assessed as reduction in cell viability after 48 hrs by MTS assay; type: functional, cell-based; procedure, shortened: as §1
Homo sapiens [7] = species: Homo sapiens; test: Selectivity for ANO1 (unknown origin) over wild type human CFTR
[8] = molecular target: T4, Anoctamin-1 (Homo sapiens) (UniProt Q5XXA6); test: Inhibition of ANO1 (unknown origin) expressed in FRT cells assessed as reduction in ATP-induced chloride current after 20 mins by electrophysiological assay; type: cell-based
T4 sequence (whole entry): T2 sequence (Q5XXA6 whole entry)

[9] = molecular target: Cystic fibrosis transmembrane conductance regulator (Homo sapiens, UniProt P13569); test: Inhibition of wild type human CFTR expressed in FRT cells assessed as reduction in forskolin-induced chloride current at 30 to 100 uM after 20 mins by electrophysiological assay; type: cell-based; procedure, shortened: as §2
MCF7 [10] = test: Cytotoxicity against human MCF7 cells assessed as reduction in cell viability after 48 hrs by MTS assay; type: functional, cell-based; procedure, shortened: as §1
PC-3 [11] = test: Inhibition of ANO1 protein expression level in human PC3 cells at 3 to 10 uM after 24 hrs by Western blot analysis; type: functional, cell-based
Procedure, shortened: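 PC3 cells exposed to compound for 24 h and lysed in NP-40/deoxycholate buffer with protease and phosphatase inhibitors. Lysate cleared at 15000 g, resolved on 4–12% Tris-glycine gel and transferred to PVDF. Blocked in 4% milk/TBST, probed with anti-ANO1 (1:500) then anti-rabbit secondary (1:2000), and detected by ECL.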

BXPC-3 [12] = test: Cytotoxicity against human BxPC3 cells assessed as reduction in cell viability after 48 hrs by MTS assay; type: functional, cell-based; procedure, shortened: as §1
Homo sapiens [13] = species: Homo sapiens; test: Selectivity for ANO1 (unknown origin) over ANO2 (unknown origin)

Chain of CFTR (cystic fibrosis transmembrane conductance regulator) (P13569 whole entry): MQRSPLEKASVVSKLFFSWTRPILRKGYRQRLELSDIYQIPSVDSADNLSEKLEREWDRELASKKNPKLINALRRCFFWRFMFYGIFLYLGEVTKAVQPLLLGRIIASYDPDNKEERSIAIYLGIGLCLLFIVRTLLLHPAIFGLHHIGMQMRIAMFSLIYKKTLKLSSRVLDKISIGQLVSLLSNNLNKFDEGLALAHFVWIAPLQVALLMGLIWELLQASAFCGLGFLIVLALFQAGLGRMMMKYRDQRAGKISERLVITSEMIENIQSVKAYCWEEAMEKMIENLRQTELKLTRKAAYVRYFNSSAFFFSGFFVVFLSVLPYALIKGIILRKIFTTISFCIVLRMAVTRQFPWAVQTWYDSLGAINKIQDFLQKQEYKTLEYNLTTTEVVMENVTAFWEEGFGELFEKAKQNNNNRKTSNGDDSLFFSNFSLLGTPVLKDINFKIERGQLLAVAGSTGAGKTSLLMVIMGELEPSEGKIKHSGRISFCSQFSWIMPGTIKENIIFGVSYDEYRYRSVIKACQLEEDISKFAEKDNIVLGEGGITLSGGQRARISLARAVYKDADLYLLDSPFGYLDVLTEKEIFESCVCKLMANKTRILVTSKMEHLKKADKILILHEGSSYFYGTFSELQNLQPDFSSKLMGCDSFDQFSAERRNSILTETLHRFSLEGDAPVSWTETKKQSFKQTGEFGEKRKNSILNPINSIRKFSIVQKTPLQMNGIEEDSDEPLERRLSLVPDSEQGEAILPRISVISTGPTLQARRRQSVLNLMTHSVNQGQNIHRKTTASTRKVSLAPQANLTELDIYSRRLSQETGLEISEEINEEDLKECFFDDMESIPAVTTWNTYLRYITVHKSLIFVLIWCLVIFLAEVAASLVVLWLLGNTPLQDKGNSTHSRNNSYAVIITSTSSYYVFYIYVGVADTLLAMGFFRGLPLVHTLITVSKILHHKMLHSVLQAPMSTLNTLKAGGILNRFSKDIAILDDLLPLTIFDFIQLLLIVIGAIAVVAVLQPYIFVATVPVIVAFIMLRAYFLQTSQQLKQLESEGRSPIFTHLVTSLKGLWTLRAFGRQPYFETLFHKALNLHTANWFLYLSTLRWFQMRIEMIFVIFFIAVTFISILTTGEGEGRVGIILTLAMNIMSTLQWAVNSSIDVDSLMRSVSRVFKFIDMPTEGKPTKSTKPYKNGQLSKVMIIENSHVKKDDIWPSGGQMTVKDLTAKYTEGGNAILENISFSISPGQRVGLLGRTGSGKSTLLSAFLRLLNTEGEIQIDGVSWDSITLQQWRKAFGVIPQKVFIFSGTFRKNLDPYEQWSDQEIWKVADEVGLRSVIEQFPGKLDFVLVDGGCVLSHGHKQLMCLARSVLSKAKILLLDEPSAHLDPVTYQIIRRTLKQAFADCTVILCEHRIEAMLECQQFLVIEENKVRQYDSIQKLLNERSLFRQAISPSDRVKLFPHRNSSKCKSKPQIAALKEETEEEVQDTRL
Chain of Cystic fibrosis transmembrane conductance regulator (P13569 whole entry): as above

Row | Structure (SMILES) | IC50 (Anoctamin-2; read-out: IC50) | IC50 (Anoctamin-1; read-out: IC50) | IC50 (Anoctamin-2) | inhibition at 20 min (ANO2 (Anoctamin-2)) | also measured
1 | COc1ccccc1/C=N/NC(=O)COc1ccc(Cl)cc1C | – | – | – | – | half-life at 5 µM [1]: 0.533 h
2 | Cc1cc(Cl)ccc1OC(C)(C)C(=O)N/N=C/c1ccccc1OC(F)(F)F | > 100 µM | – | – | – | IC50 (Anoctamin-1): Not Active
3 | COc1ccccc1/C=N/NC(=O)c1cc2cc(Cl)ccc2o1 | > 100 µM | > 100 µM | – | – | –
4 | Cc1cc(Cl)ccc1OCc1nnc(-c2ccccn2)o1 | – | > 100 µM | Not Active | < 20% | –
5 | Cc1cc(Cl)ccc1OCC(=O)N/N=C/c1cccc(OC(F)(F)F)c1 | – | > 100 µM | Not Active | < 20% | Activity (BXPC-3 [2]): inactive; Activity (PC-3 [3]): inactive; Activity (MCF7 [4]): inactive
6 | Cc1cc(Cl)ccc1OC(F)(F)C(=O)N/N=C/c1ccccc1OC(F)(F)F | > 100 µM | > 100 µM | – | – | –
7 | O=C(O)c1ccc(/C=C2/SC(=S)N(c3cccc(C(F)(F)F)c3)C2=O)cc1 | – | – | – | – | inhibition at 20 min, 10 µM [5]: 100%
8 | COc1cccc(-c2nnc(COc3ccc(Cl)cc3C)o2)c1 | > 100 µM | > 100 µM | – | – | –
9 | Cc1cc(Cl)ccc1OCc1nnc(-c2cccc(OC(F)(F)F)c2)o1 | – | > 100 µM | Not Active | < 20% | –
10 | Cc1cc(Cl)ccc1OCC(=O)N/N=C/c1ccccc1C(F)(F)F | – | – | Not Active | < 20% | –
11 | COc1cccc(/C=N/NC(=O)COc2ccc(Cl)cc2C)c1 | – | > 100 µM | Not Active | < 20% | –
12 | C/C(=N\NC(=O)COc1ccc(Cl)cc1C)c1ccccc1OC(F)(F)F | > 100 µM | – | – | – | –
13 | Cc1cc(Cl)ccc1OCc1nnc(-c2ccccc2C(F)(F)F)o1 | > 100 µM | > 100 µM | – | – | –
14 | Cc1cc(Cl)ccc1OCc1nnc(-c2ccco2)o1 | > 100 µM | – | – | – | –
15 | Cc1cc(Cl)ccc1OCc1nnc(-c2cccc(F)c2)o1 | > 100 µM | > 100 µM | – | – | –
16 | Cc1cc(Cl)ccc1OCC(=O)N/N=C/c1ccccn1 | > 100 µM | – | – | – | –
17 | COc1ccccc1CNNC(=O)COc1ccc(Cl)cc1C | > 100 µM | – | – | – | –
18 | Cc1cc(Cl)ccc1OCC(=O)N/N=C/c1ccco1 | – | – | Not Active | < 20% | –
19 | Cc1cc(Cl)ccc1OC(C)C(=O)N/N=C/c1ccccc1OC(F)(F)F (configuration not stated) | – | > 100 µM | Not Active | – | –
20 | COc1ccccc1-c1nnc(-c2cc3cc(Cl)ccc3o2)o1 | > 100 µM | > 100 µM | – | – | –
21 | Cc1cc(Cl)ccc1OCC(=O)N/N=C/c1ccccc1OC(F)(F)F | – | – | Not Active | < 20% | half-life at 5 µM [1]: 1.73 h; Activity (PC-3 [6]): Dose-dependent effect; Selectivity ratio (Homo sapiens [7]): > 1000; inhibition [8]: Dose-dependent effect; inhibition (INH) [9]: Not Active; Activity (MCF7 [10]): Dose-dependent effect; inhibition (PC-3 [11]): Active; Activity (BXPC-3 [12]): Dose-dependent effect; Selectivity ratio (Homo sapiens [13]): > 1000
22 | Cc1cc(Cl)ccc1OCc1nnc(-c2ccccc2F)o1 | > 100 µM | – | – | – | –
23 | Cc1cc(Cl)ccc1OCc1nnc(-c2ccccc2OC(F)(F)F)o1 | – | > 100 µM | Not Active | < 20% | –
24 | Cc1cc(Cl)ccc1OCC(=O)N/N=C/c1ccccc1F | – | 0.89 µM | Not Active | < 20% | –
25 | Cc1cc(Cl)ccc1OCC(=O)N/N=C/c1cccc(F)c1 | – | > 100 µM | Not Active | < 20% | –
